# Source: PubChem BioAssay (several laboratories)
# Compounds with a hit are over-represented: about 0.89% of the library has one in this group of screens.
# beta cell repl: induces beta-cell replication in MIN6 cells; 330,000 tested, 0.29% active; AID 2380; MIN6 cells proliferation, ATPlite luminescence, 48 h; cells starved in 0.2% serum; 100% = growth in 10% serum; proliferation, % at 10 µM;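 active = compounds whose signal lies at least 3.5 SD above the mean of all wells on their plate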
# V-ATPase pHluor: alters yeast V-ATPase proton transport; S. cerevisiae, pHLuorin cytosolic pH fluorescence; response, % at 10 µM; 350,000 tested, 0.37% active; AID 504577; in the data active = response mostly above about 7.3%, no sharp cut-off; inactive = mostly below about 5.4%; note: actives read high
# T cell HTS: T cell immune modulation candidate | 2C CD8+ T cell-vesicle binding, flow cytometry; active compounds read low | response (vesicle binding), % at 7 µM | 330,000 tested, 0.068% active | AID 2052;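 active = response, share of CD8 T cells binding vesicles, and their 90th percentile fluorescence all below set limits, cut at about 80% in these data, passing the limit was not always enough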;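 note: values below 100% mean blocked vesicle binding to the CD8+ T cells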
#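 Assay system: 2C TCR transgenic mouse naive CD8+ T cells, MACS-purified | Read-out: CD8+ gate FL2 mean fluorescence as % of same-row positive control | Signal: High-throughput flow cytometry with anti-B7-1 and anti-CD8 staining | Timing: Binding step 1.5 h, 37 °C, antibody labelling 20 min, ice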
# NTR1 ag: activates human neurotensin receptor 1. AID 493036. activation, % at 20 µM. NTR1-U2OS beta-arrestin-GFP spot imaging, agonist mode. 330,000 tested, 0.17% active. P30989;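 active = activation at or above 40% of the spot to cytoplasm intensity ratio, with at least 20 cells analyzed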
# Target sequence (P30989 whole entry, looked up): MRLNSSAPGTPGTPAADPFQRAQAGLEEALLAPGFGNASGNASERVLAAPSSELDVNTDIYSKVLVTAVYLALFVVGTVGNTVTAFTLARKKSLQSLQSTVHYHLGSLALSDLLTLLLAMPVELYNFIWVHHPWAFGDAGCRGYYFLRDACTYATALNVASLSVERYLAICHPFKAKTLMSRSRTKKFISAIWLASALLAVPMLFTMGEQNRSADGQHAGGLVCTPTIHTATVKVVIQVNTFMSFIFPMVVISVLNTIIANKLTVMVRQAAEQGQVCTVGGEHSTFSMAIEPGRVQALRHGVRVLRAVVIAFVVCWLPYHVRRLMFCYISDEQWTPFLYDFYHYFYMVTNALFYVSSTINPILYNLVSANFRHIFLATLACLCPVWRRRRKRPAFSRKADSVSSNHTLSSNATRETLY
# Xi reactivation: activators of X-chromosome reactivation in mouse fibroblasts. XiGFP mouse fibroblasts, % GFP-positive cells imaging, 3 d; cells co-treated with 5-aza-dC sensitizer; scaled so ellipticine positive control = 100%. activation, % at 7.58 µM. 360,000 tested, 0.055% active. AID 743238;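 active = mean normalized replicate activation at least 10% and every replicate at or above 10%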
#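 Assay system: SV40-immortalized XiGFP fibroblast cells, line 68-5-11; buffer or medium: DMEM plus 5-aza-dC sensitizer; compound: one concentration, pinned; timing: compounds 3 days, fix/stain 15 min at room temperature; benchmarks: positive control ellipticine, 6 µM final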
# Arr AP2 block: inhibitors of human beta-arrestin and AP2 interaction | FITC-arrestin peptide / GST-AP2 beads, flow cytometry; AP2 beta2 appendage carries R879A mutation | 340,000 tested, 0.31% active | inhibition, % at 10 µM;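 active = inhibition above a set limit, near 3 SD of compounds lacking own fluorescence, cut at about 54% in these data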
#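 test system = AP2 appendage R879A on GSH beads | buffer or medium = PBS plus Tween 20 (0.05%) and BSA (0.1%) | incubation = 12 min plus 1 h, RT | detection = bead flow cytometry, FITC channel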
# Hits are given with their value; i = inactive; nt = no result given.
SMILES,beta cell repl,V-ATPase pHluor,T cell HTS,NTR1 ag,Xi reactivation,Arr AP2 block
C[C@H]1CCCCO[C@@H](CN(C)Cc2ccc(C(=O)O)cc2)[C@@H](C)CN([C@@H](C)CO)C(=O)c2cc(NC(=O)c3ccncc3)ccc2O1,nt,nt,nt,nt,i,nt
CCN(CC)S(=O)(=O)c1ccc(NC(=O)c2ccc(N(C)S(C)(=O)=O)cc2)cc1,i,i,i,i,nt,i
COc1ccccc1Nc1nc2ccc(C)cc2cc1C#N,i,i,i,i,nt,i
N#Cc1nc(COc2ccc(-c3ccccc3)cc2)oc1NCCCN1CCOCC1,i,i,i,i,nt,83
CC(C)(C)n1ncc2c(=O)n(CC(=O)N3CCCC3)cnc21,i,i,i,i,i,i
CCN1C(=O)CC(N2CCOCC2)C1=O (centres undefined),i,i,i,i,nt,i
Cc1ncoc1C(=O)N1CCCC(C(=O)c2cccc(OC(C)C)c2)C1 (centres undefined),i,i,i,i,i,i
CCOC(=O)C(C(=O)OCC)c1cc(Br)c2noc3c2c1C(=O)c1ccccc1-3,i,i,i,i,nt,94
CCOC(=O)c1nn(-c2ccc3ccccc3c2)cc1O,i,i,i,i,17,i
C/C(=N\NC(=O)c1ccc(Cl)cc1)c1cccs1,nt,12,nt,nt,i,i
Cc1ccc(C(C[N+](=O)[O-])Sc2ccc(N)cc2)cc1 (centres undefined),i,i,i,54,i,i
C[C@H](CO)N1C[C@H](C)[C@@H](CN(C)C(=O)Nc2ccc(F)cc2)Oc2ccc(NC(=O)C3CC3)cc2CC1=O,nt,nt,nt,nt,i,nt
CCN1CCN(C(=O)C2CCN(S(=O)(=O)c3ccc(Br)cc3)CC2)CC1,i,i,i,i,i,i
CCOc1ccc(CN(C)c2nc(-c3cccnc3)nc3ccccc23)cc1OC,i,16,i,i,i,i
CC(C)NC(=O)N1CC2(C1)[C@H](c1ccccc1)[C@@H](CO)N2C(=O)C1CCC1,nt,nt,nt,nt,i,nt
COc1ccccc1CNC(=O)Cc1c[nH]c2ccccc12,i,13.5,i,i,i,i
CC(=O)OCc1nc2ccccc2s1,i,i,i,i,nt,i
COc1ccc(-c2cc(C)nc3c(-c4ccccc4)cnn23)cc1,nt,99.6,nt,nt,i,i
O=C(Nc1nc2ccccc2[nH]1)c1ccccc1[N+](=O)[O-],i,i,30,i,i,i
CCCCCC[n+]1ccccc1/C=C/c1ccc(N(C)C)cc1,nt,nt,nt,nt,16,nt
CC(C)(C=O)C1=CC(=O)c2ccccc2C1=O,nt,16,i,nt,18,i
COc1ccc(C(=O)c2c(N)sc3c2CCN(C)C3)cc1,8.0,i,i,i,i,i
CO[C@@H]1CN(C)C(=O)c2ccc(NC(=O)c3ccccc3F)cc2OC[C@@H](C)NC[C@@H]1C,nt,nt,nt,nt,i,nt
COc1cccc(NC(=O)c2nn(C)c3c2CS(=O)(=O)c2ccccc2-3)c1,i,i,i,i,i,i
CC(C)NC(=O)N[C@H]1CC[C@H](CCN)O[C@H]1CO,nt,nt,nt,nt,i,nt
SMILES,beta cell repl,V-ATPase pHluor,T cell HTS,NTR1 ag,Xi reactivation,Arr AP2 block
O=C1C=CC(=Nc2cccc3c2C(=O)c2ccccc2-3)O1,nt,11,nt,nt,nt,i
O=C(NNC(=O)C1CCCO1)c1ccc([N+](=O)[O-])cc1 (centres undefined),i,i,i,i,i,i
CCCc1cc(=O)n2[nH]c(-c3ccco3)nc2n1,i,16,i,i,nt,i
CCc1ccc(C(C)NC(=O)Cc2ccc(F)cc2)cc1 (centres undefined),i,i,i,i,i,i
C[C@@H]1CCCCO[C@@H](CN(C)C(=O)CCCN(C)C)[C@@H](C)CN([C@@H](C)CO)C(=O)c2cc(NS(=O)(=O)c3cccs3)ccc2O1,nt,nt,nt,nt,i,nt
Cc1ccc(C(=O)Nc2nnc(SCC(=O)N3CCCc4ccccc43)s2)cc1,i,9.0,i,i,i,i
